Experimental data from ChEMBL document CHEMBL1127638, “Dibasic (amidinoaryl)propanoic acid derivatives as novel blood coagulation factor Xa inhibitors” (J Med Chem, 1994).
pIC50: −log10 of the molar value.

Key:
Coagulation factor X = Coagulation factor X (Homo sapiens, UniProt P00742); experiment: In vitro evaluation for the concentration needed for inhibiting factor Xa by 50%
[1] = In vitro evaluation for the concentration needed to double the Plasma recalcification clotting time; type: functional, Homo sapiens
In short: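 Human plasma incubated with saline or inhibitor in saline for 2 min at 37 °C. Clotting started with 20 mM CaCl2 solution. Result given as the concentration that doubles plasma clotting time (CT2).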

Prothrombin = Prothrombin (Homo sapiens, UniProt P00734); experiment: In vitro evaluation for the concentration needed for inhibiting thrombin by 50%
Rattus norvegicus [2] = experiment: Ex vivo anticoagulant activity was measured by calculating the Activated partial thromboplastin time at 0.5 hr by dose of 300 mg/kg on oral administration in male Wistar rat; type: functional
In short: (§1)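 Male Wistar rats (200-250 g), fasted overnight, given compound dissolved in water by stomach tube. Anesthetized with sodium thiopental (100 mg/kg, ip) 15 min after dosing. Jugular vein blood taken into trisodium citrate at several time points and centrifuged to platelet-poor plasma. APTT read after mixing plasma with saline and Platerin Plus activator, clotting started with 20 mM CaCl2. Reported as test/control ratio, mean ± SE, n = 4-5.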

Rattus norvegicus [3] = experiment: Ex vivo anticoagulant activity was measured by calculating the Activated partial thromboplastin time at 1 hr by dose of 300 mg/kg on oral administration in male Wistar rat; type: functional; in short: as §1
Rattus norvegicus [4] = experiment: Ex vivo anticoagulant activity was measured by calculating the Activated partial thromboplastin time at 2 hr by dose of 300 mg/kg on oral administration in male Wistar rat; type: functional; in short: as §1
Rattus norvegicus [5] = experiment: Ex vivo anticoagulant activity was measured by calculating the Activated partial thromboplastin time at 4 hr by dose of 300 mg/kg on oral administration in male Wistar rat; type: functional; in short: as §1
Rattus norvegicus [6] = experiment: Ex vivo anticoagulant activity was measured by calculating the Activated partial thromboplastin time (test/control) at 1 hr by dose of 100 mg/kg on oral administration in male Wistar rat; type: functional; in short: as §1
Rattus norvegicus [7] = experiment: Ex vivo anticoagulant activity was measured by calculating the Activated partial thromboplastin time (test/control) at 2 hr by dose of 100 mg/kg on oral administration in male Wistar rat; type: functional; in short: as §1
Rattus norvegicus [8] = experiment: Ex vivo anticoagulant activity was measured by calculating the Activated partial thromboplastin time (test/control) at 4 hr by dose of 100 mg/kg on oral administration in male Wistar rat; type: functional; in short: as §1
Rattus norvegicus [9] = experiment: Ex vivo anticoagulant activity was measured by calculating the Activated partial thromboplastin time (test/control) at 0.5 h by dose of 100 mg/kg on oral administration in male Wistar rat; type: functional; in short: as §1

Sequence of Coagulation factor X (P00742 41-179 limits assumed): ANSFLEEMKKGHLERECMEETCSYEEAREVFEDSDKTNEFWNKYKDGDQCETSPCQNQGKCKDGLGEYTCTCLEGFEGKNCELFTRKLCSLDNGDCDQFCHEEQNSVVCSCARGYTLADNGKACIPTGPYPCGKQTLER
Sequence of Coagulation factor X (P00742 235-488 limits assumed): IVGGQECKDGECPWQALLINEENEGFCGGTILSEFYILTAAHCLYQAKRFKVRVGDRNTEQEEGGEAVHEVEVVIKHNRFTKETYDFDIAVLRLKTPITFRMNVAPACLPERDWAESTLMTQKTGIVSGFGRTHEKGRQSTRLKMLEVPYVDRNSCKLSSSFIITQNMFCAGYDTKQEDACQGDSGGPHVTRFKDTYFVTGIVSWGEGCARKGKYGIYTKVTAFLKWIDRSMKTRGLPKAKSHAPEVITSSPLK

| SMILES | pIC50 (Coagulation factor X) | CT2 [1] [µM] | pIC50 (Prothrombin) | further results |
| --- | --- | --- | --- | --- |
| N=C(N)c1ccc2ccc(CC(C(=O)O)c3ccc(O[C@H]4CCNC4)cc3)cc2c1 (some centres not stated) | 6.70 | 3.2 | < 2.80 |  |
| CCOC(=O)C(Cc1cc2ccc(C(=N)N)cc2o1)c1ccc(O[C@H]2CCNC2)cc1 (some centres not stated) | 5.77 | 8.3 | 4.44 |  |
| CC(=N)N1CC[C@H](Oc2ccc([C@@H](Cc3ccc4ccc(C(=N)N)cc4c3)C(=O)O)cc2)C1 |  | 6 |  |  |
| CC(=N)N1CC[C@H](Oc2ccc(CCc3cc4cc(C(=N)N)ccc4o3)cc2)C1 | 6.19 | 1.2 | 5.40 |  |
| CC(=N)N1CC[C@H](Oc2ccc(C(Cc3ccc4cc(C(=N)N)ccc4c3)C(=O)O)cc2)C1 (some centres not stated) |  | 4.4 |  |  |
| N=C(N)c1ccc2oc(CCc3ccc(O[C@H]4CCNC4)cc3)cc2c1 | 6.03 | 7.5 | 4.00 |  |
| CC(=N)N1CC[C@H](Oc2ccc(C(Cc3ccc4ccc(C(=N)N)cc4c3)C(=O)O)cc2)C1 (some centres not stated) |  | 1.3 |  |  |
| N=C(N)c1ccc2cc(CC(C(=O)O)c3ccc(O[C@H]4CCNC4)cc3)oc2c1 (some centres not stated) | 5.77 | 16 | < 3.00 |  |
| CC(=N)N1CC[C@H](Oc2ccc(C(Cc3cc4ccc(C(=N)N)cc4o3)C(=O)O)cc2)C1 (some centres not stated) | 6.08 | 5.6 | < 3.40 |  |
| CCOC(=O)C(Cc1ccc2ccc(C(=N)N)cc2c1)c1ccc(O[C@H]2CCNC2)cc1 (some centres not stated) | 6.51 | 3.2 | < 3.22 |  |
| CC(=N)N1CC[C@H](Oc2ccc(C(Cc3cc4cc(C(=N)N)ccc4o3)C(=O)O)cc2)C1 (some centres not stated) | 6.30 | 6 | 4.82 |  |
| CCOC(=O)C(Cc1ccc2cc(C(=N)N)ccc2c1)c1ccc(O[C@H]2CCNC2)cc1 (some centres not stated) | 5.38 | 12.4 | 4.42 |  |
| CCOC(=O)C(Cc1ccc(O[C@H]2CCNC2)cc1)c1cc2cc(C(=N)N)ccc2o1 (some centres not stated) | 4.28 | 31 | 4.70 | Tested/Control (Rattus norvegicus [2]): 0.98; Tested/Control (Rattus norvegicus [3]): 1.3; Tested/Control (Rattus norvegicus [4]): 1.11; Tested/Control (Rattus norvegicus [5]): 1.05 |
| N=C(N)c1ccc2cc(CC(C(=O)O)c3ccc(O[C@H]4CCNC4)cc3)ccc2c1 (some centres not stated) | 5.39 | 22 | < 4.00 |  |
| N=C(N)c1ccc2oc(CCc3cc4cc(C(=N)N)ccc4o3)cc2c1 | 7.00 | 1.6 | 5.30 |  |
| N=C(N)c1ccc2oc(CC(C(=O)O)c3ccc(O[C@H]4CCNC4)cc3)cc2c1 (some centres not stated) |  | 14 | 3.64 | Tested/Control (Rattus norvegicus [2]): 1.28; Tested/Control (Rattus norvegicus [3]): 1.4; Tested/Control (Rattus norvegicus [4]): 1.25; Tested/Control (Rattus norvegicus [5]): 1.2 |
| N=C(N)c1ccc2oc(C(Cc3ccc(O[C@H]4CCNC4)cc3)C(=O)O)cc2c1 (some centres not stated) | 4.35 | 14 | 5.05 | Tested/Control (Rattus norvegicus [3]): 1.33; Tested/Control (Rattus norvegicus [4]): 1.15; Tested/Control (Rattus norvegicus [5]): 1.16 |
| CCOC(=O)C(Cc1cc2cc(C(=N)N)ccc2o1)c1ccc(O[C@H]2CCNC2)cc1 (some centres not stated) | 6.00 | 20 | 4.68 | Tested/Control (Rattus norvegicus [2]): 1.17; Tested/Control (Rattus norvegicus [3]): 1.17; Tested/Control (Rattus norvegicus [4]): 1.19; Tested/Control (Rattus norvegicus [5]): 1.21 |
| CC(=N)N1CC[C@H](Oc2ccc([C@H](Cc3ccc4ccc(C(=N)N)cc4c3)C(=O)O)cc2)C1 [DX-9065A] |  | 0.5 |  | Tested/Control (Rattus norvegicus [6]): 1.51; Tested/Control (Rattus norvegicus [7]): 1.48; Tested/Control (Rattus norvegicus [8]): 1.28; Tested/Control (Rattus norvegicus [9]): 1.63 |
